# ChEMBL document CHEMBL4831540, “Discovery of Aficamten (CK-274), a Next-Generation Cardiac Myosin Inhibitor for the Treatment of Hypertrophic Cardiomyopathy” (J Med Chem, 2021)
# pIC50: −log10 of the molar value.
# Experiments:
# [1] = Cmax in Sprague-Dawley rat at 2 mg/kg, po; type: ADME, organism-based; set-up: route oral, dose 2 mg/kg; details: in vivo
# Outline: (§1)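 Multi-species PK study in male animals, n = 3 per group (dog IV arm n = 2). Iv and oral dosing with plasma concentration–time profiles yielding Cmax, tmax, AUC0–t, CL, Vss, t1/2 and F.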
# [2] = Metabolic stability in human liver microsomes assessed as intrinsic clearance measured upto 90mins by HPLC/MS/MS analysis; type: ADME, Microsome; details: read-out: CLH
# [3] = Plasma protein binding in human assessed as unbound fraction; type: ADME, cell-free
# [4] = Clearance in Sprague-Dawley rat at 1 mg/kg; type: ADME, organism-based; details: in vivo
# Outline: (§2)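 Rat PK with iv and po administration at 1 mg/kg. Clearance and half-life came from the iv arm, and bioavailability from the iv/po comparison.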
# [5] = Bioavailability in Sprague-Dawley rat at 1 mg/kg, po or 1 mg/kg, iv; type: ADME, organism-based; details: in vivo; outline: as §2
# [6] = Volume of distribution at steady state in mouse at 0.5 mg/kg, iv; type: ADME, organism-based; details: in vivo, read-out: Vdss
# Outline: (§3)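 Single iv or oral doses in male animals, 3 per group except dog iv (2 animals). Plasma concentration–time profiles gave Cmax, tmax, AUC0–t, clearance, steady-state volume of distribution, half-life and bioavailability.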
# [7] = Cmax in mouse at 1 mg/kg, po; type: ADME, organism-based; set-up: route oral, dose 1 mg/kg; details: in vivo; outline: as §1
# [8] = Tmax in mouse at 1 mg/kg, po; type: ADME, organism-based; details: in vivo; outline: as §3
# [9] = AUC (0 to t) in mouse at 1 mg/kg, po; type: ADME, organism-based; set-up: dose 1 mg/kg; details: in vivo; outline: as §1
# [10] = Oral bioavailability in mouse at 1 mg/kg; type: ADME, organism-based; details: in vivo; outline: as §3
# [11] = Volume of distribution at steady state in Sprague-Dawley rat at 1 mg/kg, iv; type: ADME, organism-based; details: in vivo, read-out: Vdss; outline: as §3
# [12] = Half life in Sprague-Dawley rat at 1 mg/kg, iv; type: ADME, organism-based; details: in vivo; outline: as §2
# [13] = Tmax in Sprague-Dawley rat at 2 mg/kg, po; type: ADME, organism-based; details: in vivo; outline: as §3
# [14] = AUC (0 to t) in Sprague-Dawley rat at 2 mg/kg, po; type: ADME, organism-based; set-up: dose 2 mg/kg; details: in vivo; outline: as §1
# [15] = Half life in Sprague-Dawley rat at 2 mg/kg, po; type: ADME, organism-based; details: in vivo; outline: as §1
# [16] = Cmax in Sprague-Dawley rat at 3 mg/kg, po; type: ADME, organism-based; set-up: route oral, dose 3 mg/kg; details: in vivo
# [17] = Half life in Sprague-Dawley rat at 3 mg/kg, po; type: ADME, organism-based; details: in vivo
# [18] = Tmax in Sprague-Dawley rat at 8 mg/kg, po; type: ADME, organism-based; details: in vivo; outline: as §3
# [19] = AUC (0 to t) in Sprague-Dawley rat at 8 mg/kg, po; type: ADME, organism-based; set-up: dose 8 mg/kg; details: in vivo; outline: as §1
# [20] = Half life in Sprague-Dawley rat at 8 mg/kg, po; type: ADME, organism-based; details: in vivo; outline: as §1
# [21] = Oral bioavailability in Sprague-Dawley rat at 8 mg/kg; type: ADME, organism-based; details: in vivo; outline: as §3
# [22] = Clearance in Beagle dog at 1 mg/kg, iv; type: ADME, organism-based, Canis lupus familiaris; details: in vivo; outline: as §1
# [23] = Cmax in Beagle dog at 1 mg/kg, po; type: ADME, organism-based, Canis lupus familiaris; set-up: route oral, dose 1 mg/kg; details: in vivo; outline: as §1
# [24] = Tmax in Beagle dog at 1 mg/kg, po; type: ADME, organism-based, Canis lupus familiaris; details: in vivo; outline: as §3
# [25] = Oral bioavailability in Beagle dog at 1 mg/kg; type: ADME, organism-based, Canis lupus familiaris; details: in vivo; outline: as §1
# [26] = AUC (0 to t) in cynomolgus monkey at 1 mg/kg, iv; type: ADME, organism-based, Macaca fascicularis; set-up: dose 1 mg/kg; details: in vivo; outline: as §1
# [27] = Clearance in cynomolgus monkey at 1 mg/kg, iv; type: ADME, organism-based, Macaca fascicularis; details: in vivo; outline: as §1
# [28] = Cmax in cynomolgus monkey at 1 mg/kg, po; type: ADME, organism-based, Macaca fascicularis; set-up: route oral, dose 1 mg/kg; details: in vivo; outline: as §1
# [29] = Tmax in cynomolgus monkey at 1 mg/kg, po; type: ADME, organism-based, Macaca fascicularis; details: in vivo; outline: as §3
# [30] = Half life in cynomolgus monkey at 1 mg/kg, po; type: ADME, organism-based, Macaca fascicularis; details: in vivo; outline: as §1
# [31] = Oral bioavailability in cynomolgus monkey at 1 mg/kg; type: ADME, organism-based, Macaca fascicularis; details: in vivo; outline: as §3
# [32] = test system: Rattus norvegicus; test: Anti-hypertrophic cardiomyopathy in po dosed Sprague-Dawley rat assessed as reduction in fractional shortening measured upto 24 hrs by echocardiography; type: functional, organism-based
# Outline: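 Normal Sprague–Dawley rats were given single oral doses of 0.5–4 mg/kg. Left ventricular dimensions and fractional shortening were measured by echocardiography at selected time points over 24 h, relative to vehicle treatment.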
# [33] = test system: Rattus norvegicus; test: Anti-hypertrophic cardiomyopathy in po dosed Sprague-Dawley rat assessed as reduction in fractional shortening by measuring free concentration measured upto 24 hrs by echocardiography; type: functional; details: time hrs <=24
# Outline: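 Sprague–Dawley rats received single oral doses of 0.5–4 mg/kg, with fractional shortening measured by echocardiography over 24 h. Blood was sampled at each echo time point. Plasma levels were converted to free concentrations using rat plasma protein binding, and free IC10 and IC50 were derived from the FS reduction–concentration relationship.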
# [34] = Plasma protein binding in Beagle dog assessed as unbound fraction; type: ADME, Canis lupus familiaris
# [35] = biological target: T1, Cytochrome P450 2C8 (Homo sapiens, UniProt P10632); test: Inhibition of CYP2C8 in human liver microsomes assessed as paclitaxel 6a-hydroxylation reaction incubated for 30 mins in presence of NADP by LC-MS/MS analysis; type: ADME
# T1 sequence (P10632 whole entry): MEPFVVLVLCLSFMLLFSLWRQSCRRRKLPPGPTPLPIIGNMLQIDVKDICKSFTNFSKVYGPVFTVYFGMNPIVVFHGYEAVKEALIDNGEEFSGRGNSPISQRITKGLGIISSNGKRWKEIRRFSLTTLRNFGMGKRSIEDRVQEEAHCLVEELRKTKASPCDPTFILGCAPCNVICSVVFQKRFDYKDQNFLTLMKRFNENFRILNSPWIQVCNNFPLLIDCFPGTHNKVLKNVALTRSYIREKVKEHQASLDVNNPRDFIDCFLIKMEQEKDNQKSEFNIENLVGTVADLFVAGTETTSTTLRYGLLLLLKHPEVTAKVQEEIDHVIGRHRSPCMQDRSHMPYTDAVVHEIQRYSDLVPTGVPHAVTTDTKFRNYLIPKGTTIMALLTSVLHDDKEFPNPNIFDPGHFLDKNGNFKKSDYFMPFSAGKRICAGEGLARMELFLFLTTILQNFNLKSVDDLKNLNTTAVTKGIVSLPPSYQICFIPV
# [36] = biological target: Cytochrome P450 2C9 (Homo sapiens, UniProt P11712); test: Inhibition of CYP2C9 in human liver microsomes assessed as diclofenac 4'-hydroxylation reaction incubated for 30 mins in presence of NADP by LC-MS/MS analysis; type: ADME
# Cytochrome P450 2C9, sequence (P11712 whole entry): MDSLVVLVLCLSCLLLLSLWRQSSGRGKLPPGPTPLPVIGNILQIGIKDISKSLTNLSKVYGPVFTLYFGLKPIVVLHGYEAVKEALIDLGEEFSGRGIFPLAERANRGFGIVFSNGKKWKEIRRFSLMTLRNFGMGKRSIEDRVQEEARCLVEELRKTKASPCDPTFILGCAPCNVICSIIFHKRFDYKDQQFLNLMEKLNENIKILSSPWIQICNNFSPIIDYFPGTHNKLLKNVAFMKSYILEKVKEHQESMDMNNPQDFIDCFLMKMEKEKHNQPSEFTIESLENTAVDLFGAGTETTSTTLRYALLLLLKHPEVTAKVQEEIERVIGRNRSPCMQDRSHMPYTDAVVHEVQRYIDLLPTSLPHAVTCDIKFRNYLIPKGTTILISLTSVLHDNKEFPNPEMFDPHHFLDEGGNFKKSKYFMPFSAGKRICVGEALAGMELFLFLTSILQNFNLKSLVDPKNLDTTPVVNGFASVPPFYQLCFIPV
# [37] = biological target: Cytochrome P450 2D6 (Homo sapiens, UniProt P10635); test: Inhibition of CYP2D6 in human liver microsomes assessed as bufuralol 1'-hydroxylation reaction incubated for 30 mins in presence of NADP by LC-MS/MS analysis; type: ADME
# Cytochrome P450 2D6, sequence (P10635 whole entry): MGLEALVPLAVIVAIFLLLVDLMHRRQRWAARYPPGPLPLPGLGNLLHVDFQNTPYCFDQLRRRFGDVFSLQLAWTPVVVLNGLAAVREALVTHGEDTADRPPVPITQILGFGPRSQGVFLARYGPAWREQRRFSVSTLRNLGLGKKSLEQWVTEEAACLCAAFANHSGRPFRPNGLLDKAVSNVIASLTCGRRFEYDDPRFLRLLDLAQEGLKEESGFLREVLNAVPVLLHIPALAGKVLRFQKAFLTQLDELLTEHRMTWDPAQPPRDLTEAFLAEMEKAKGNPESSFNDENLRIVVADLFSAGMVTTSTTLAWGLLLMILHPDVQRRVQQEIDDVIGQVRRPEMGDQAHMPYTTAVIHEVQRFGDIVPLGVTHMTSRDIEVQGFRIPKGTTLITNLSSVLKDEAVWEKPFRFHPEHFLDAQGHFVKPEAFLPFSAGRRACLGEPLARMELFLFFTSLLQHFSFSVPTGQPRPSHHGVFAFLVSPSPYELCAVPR
# [38] = Half life in human; type: ADME
smiles,measurement,setting,value
CCc1nc(-c2ccc3c(c2)CC[C@H]3NC(=O)c2cnn(C)c2)no1 [AFICAMTEN],Cmax,[1],1650 ng/mL
same,CLint scaled,[2],< 11 mL/min/kg
same,fraction unbound,[3],0.095
same,clearance,[4],2.1 mL/min/kg
same,bioavailability,[5],55%
same,Vd,[6],3.14 L/kg
same,Cmax,[7],268 ng/mL
same,Tmax,[8],15 min
same,AUC(0-t),[9],1830 ng·h/mL
same,bioavailability,[10],98%
same,Vd,[11],0.53 L/kg
same,half-life,[12],180 min
same,Tmax,[13],55.2 min
same,AUC(0-t),[14],9450 ng·h/mL
same,half-life,[15],156 min
same,Cmax,[16],3170 ng/mL
same,half-life,[17],210 min
same,Tmax,[18],34.8 min
same,AUC(0-t),[19],53700 ng·h/mL
same,half-life,[20],198 min
same,bioavailability,[21],79%
same,clearance,[22],3.3 mL/min/kg
same,Cmax,[23],245 ng/mL
same,Tmax,[24],19.8 min
same,bioavailability,[25],45%
same,AUC(0-t),[26],1340 ng·h/mL
same,clearance,[27],11.2 mL/min/kg
same,Cmax,[28],65 ng/mL
same,Tmax,[29],1.17 h
same,half-life,[30],726 min
same,bioavailability,[31],41%
same,IC10,"[32]; Rattus norvegicus, Sprague-Dawley, 24 h",800 nM
same,IC50,[32]; time hrs <=24,7.9 µM
same,IC10,[33],0.0144 µM
same,fraction unbound,[34],0.251
same,pIC50,[35],< 4.00
same,pIC50,[36],< 4.00
same,pIC50,[37],< 4.00
same,half-life,[38],2.8 days
